Measurements reported in ChEMBL document CHEMBL2385079, “Design, synthesis and pharmacological characterization of analogs of 2-aminoethyl diphenylborinate (2-APB), a known store-operated calcium channel blocker, for inhibition of TRPV6-mediated calcium transport” (Bioorg Med Chem, 2013).
Activity calls are given as the source filed them. The calls are words filed in the database; no cut-off is given here.

How the values were obtained:
Type in all cases: cell-based
ORAI 1/2/3 [1] = biological target: T1, ORAI 1/2/3 (Homo sapiens, UniProt Q96D31+Q96SN7+Q9BRQ5); experiment: Inhibition of ORAl1/2/3 in HEK293 cells assessed as inhibition of Ca2+ influx after 10 mins by FLIPR assay in presence of thapsigargin
Summary of the method: (§1)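 Untransfected HEK293 cells plated at 40,000 cells/well, used after 36 h and loaded 1 h at 37 °C with Calcium-5 dye in nominally Ca2+-free modified Krebs buffer (117 mM NaCl, 4.8 mM KCl, 1 mM MgCl2, 10 mM HEPES). After a 50 s baseline, compound is added together with 1 µM thapsigargin for 10 min. Ca2+ or Cd2+ is then added, and the rate of fluorescence rise is read by FLIPR Tetra (ex 470–495, em 515–575 nm). IC50 is the mean of six experiments.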

[2] = biological target: T2, Transient receptor potential cation channel subfamily V member 6 (Homo sapiens, UniProt Q9H1D0); experiment: Inhibition of human TRPV6 transfected in HEK293 cells assessed as inhibition of Cd2+ influx after 5 mins by FLIPR assay
T2 sequence (Q9H1D0 whole entry): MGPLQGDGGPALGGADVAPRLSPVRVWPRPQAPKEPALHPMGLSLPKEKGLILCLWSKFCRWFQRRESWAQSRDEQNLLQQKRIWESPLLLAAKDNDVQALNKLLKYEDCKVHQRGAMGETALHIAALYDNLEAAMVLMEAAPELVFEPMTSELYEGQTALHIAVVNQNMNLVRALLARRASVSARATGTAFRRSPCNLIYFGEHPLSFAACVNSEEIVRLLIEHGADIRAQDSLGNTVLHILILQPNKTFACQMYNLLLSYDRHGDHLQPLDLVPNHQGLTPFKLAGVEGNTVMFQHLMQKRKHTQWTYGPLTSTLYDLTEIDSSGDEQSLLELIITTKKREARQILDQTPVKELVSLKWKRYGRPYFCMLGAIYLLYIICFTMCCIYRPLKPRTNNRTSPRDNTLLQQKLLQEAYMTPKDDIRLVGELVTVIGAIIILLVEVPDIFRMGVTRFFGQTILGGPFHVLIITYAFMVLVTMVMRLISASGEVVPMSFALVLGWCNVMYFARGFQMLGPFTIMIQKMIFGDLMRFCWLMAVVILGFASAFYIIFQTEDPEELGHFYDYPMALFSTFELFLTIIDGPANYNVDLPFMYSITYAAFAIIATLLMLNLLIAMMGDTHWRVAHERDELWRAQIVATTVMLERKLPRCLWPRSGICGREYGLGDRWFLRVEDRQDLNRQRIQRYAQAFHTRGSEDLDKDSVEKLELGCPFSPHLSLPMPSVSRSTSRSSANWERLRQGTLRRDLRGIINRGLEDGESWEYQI
Summary of the method: (§2)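 HEK293 clone stably expressing RFP-tagged hTRPV6, made by Lipofectamine transfection, G418 selection and picking of red-fluorescent single-cell colonies. Cells plated at 40,000/well and used after 36 h, then loaded 1 h at 37 °C with Calcium-5 in nominally Ca2+-free Krebs buffer. After a 50 s baseline, compound is given for 5 min. Then 2 mM CaCl2 or 50 µM CdCl2 is added, and the initial rate of fluorescence increase is read by FLIPR Tetra. IC50 is the average of six independent experiments.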

[3] = biological target: T2, Transient receptor potential cation channel subfamily V member 6; experiment: Inhibition of human TRPV6 transfected in HEK293 cells assessed as inhibition of Ca2+ influx after 5 mins by FLIPR assay; summary of the method: as §2
ORAI 1/2/3 [4] = biological target: T1, ORAI 1/2/3; experiment: Inhibition of ORAl1/2/3 in HEK293 cells assessed as inhibition of Cd2+ influx after 10 mins by FLIPR assay in presence of thapsigargin; summary of the method: as §1
ORAI 1/2/3 [5] = biological target: T1, ORAI 1/2/3; experiment: Inhibition of ORAl1/2/3 in HEK293 cells assessed as inhibition of Cd2+ influx up to 500 uM after 10 mins by FLIPR assay in presence of thapsigargin; summary of the method: as §1
ORAI 1/2/3 [6] = biological target: T1, ORAI 1/2/3; experiment: Inhibition of ORAl1/2/3 in HEK293 cells assessed as inhibition of Ca2+ influx up to 500 uM after 10 mins by FLIPR assay in presence of thapsigargin; summary of the method: as §1
[7] = biological target: T3, Transient receptor potential cation channel subfamily V member 6 (Homo sapiens) (UniProt Q9H1D0); experiment: Inhibition of human TRPV6 transfected in HEK293 cells assessed as inhibition of Cd2+ influx up to 500 uM after 5 mins by FLIPR assay; summary of the method: as §2
T3 sequence (whole entry): T2 sequence (Q9H1D0 whole entry)

[8] = biological target: T3, Transient receptor potential cation channel subfamily V member 6 (Homo sapiens); experiment: Inhibition of human TRPV6 transfected in HEK293 cells assessed as inhibition of Ca2+ influx up to 500 uM after 5 mins by FLIPR assay; summary of the method: as §2

Row | Structure (SMILES) | IC50 (ORAI 1/2/3 [1]) [µM] | IC50 [2] [µM] | IC50 [3] [µM] | IC50 (ORAI 1/2/3 [4]) [µM] | inhibition (ORAI 1/2/3 [5]) | inhibition (ORAI 1/2/3 [6]) | inhibition [7] | inhibition [8]
1 | Cc1ccc(B(O)c2ccc(C)cc2)cc1 | 23 | 29 | 18.6 | 25.9 | – | – | – | –
2 | c1ccc(OB(Oc2ccccc2)Oc2ccccc2)cc1 | – | – | – | – | inactive | inactive | inactive | inactive
3 | Cc1ccccc1[B-]1(c2ccccc2)[NH2+]CCO1 (stereo not given) | 10 | 67.9 | 31.1 | 9.9 | – | – | – | –
4 | COc1ccccc1[B-]1(c2ccccc2OC)[NH2+]CCO1 | 11.6 | 412 | > 500 | 10.5 | – | – | – | –
5 | C[N+]1(C)CCO[B-]1(c1ccccc1)c1ccccc1 | 8.9 | 19.8 | 63.6 | 5.1 | – | – | – | –
6 | c1ccc([B-]2(c3ccccc3)OCC[N+]23CCNCC3)cc1 | 6 | 24.3 | 15 | 2.2 | – | – | – | –
7 | Cc1ccc([B-]2(c3ccccc3)[NH2+]CCO2)cc1 (stereo not given) | 8.6 | 12.9 | 18.9 | 2.7 | – | – | – | –
8 | c1ccc(B(OB(c2ccccc2)c2ccccc2)c2ccccc2)cc1 | 11.4 | 17.7 | 19.2 | 13.4 | – | – | – | –
9 | CCCCc1ccc([B-]2(c3ccccc3)[NH2+]CCO2)cc1 (stereo not given) | 3.5 | 12.1 | 14.3 | 2.4 | – | – | – | –
10 | Fc1ccc([B-]2(c3ccc(F)cc3)[NH2+]CCO2)cc1 | 9 | 14.2 | 17 | 5.9 | – | – | – | –
11 | COc1ccccc1B(O)c1ccccc1OC | 13.2 | > 500 | > 500 | 11.8 | – | – | – | –
12 | OB(c1ccccc1)c1ccc(Cl)cc1 | 21.8 | 12 | 9.7 | 6.4 | – | – | – | –
13 | c1ccc(-c2ccc([B-]3(c4ccccc4)[NH2+]CCO3)cc2)cc1 (stereo not given) | 13.4 | 51.3 | 72.3 | 7.7 | – | – | – | –
14 | FC(F)(F)c1ccc([B-]2(c3ccc(C(F)(F)F)cc3)[NH2+]CCO2)cc1 | 2.1 | 13.7 | 16.3 | 3.2 | – | – | – | –
15 | c1ccc([B-]2(c3ccccc3)OC[C@H]3CCC[NH+]32)cc1 (stereo not given in full) | 8 | 30.6 | 18.5 | 10.1 | – | – | – | –
16 | OB(c1ccccc1)c1ccccc1 [DIPHENYL BORINIC ACID] | 9.8 | 31.5 | 19.1 | 8.7 | – | – | – | –
17 | OB(c1ccc(C(F)(F)F)cc1)c1ccc(C(F)(F)F)cc1 | 7.6 | 11.2 | 10.8 | 9.5 | – | – | – | –

Row | Structure (SMILES) | IC50 (ORAI 1/2/3 [1]) [µM] | IC50 [2] [µM] | IC50 [3] [µM] | IC50 (ORAI 1/2/3 [4]) [µM] | inhibition (ORAI 1/2/3 [5]) | inhibition (ORAI 1/2/3 [6]) | inhibition [7] | inhibition [8]
18 | OB1c2ccccc2CCc2ccccc21 | 33.3 | > 500 | > 500 | 36.4 | – | – | – | –
19 | c1ccc([B-]2(c3ccccc3)OC[C@@H]3CCC[NH+]32)cc1 (stereo not given in full) | 8.9 | 28 | 18.8 | 10.2 | – | – | – | –
20 | Cc1ccc([B-]2(c3ccc(C)cc3)[NH2+]CCO2)cc1 | 1.6 | 17.1 | 14.4 | 7.4 | – | – | – | –
21 | Fc1ccc([B-]2(c3ccccc3)[NH2+]CCO2)cc1 (stereo not given) | 9.3 | 33.6 | 18.8 | 9.8 | – | – | – | –
22 | c1ccc([B-]2(c3ccccc3)OCc3cccc[n+]32)cc1 | 10.7 | 41.5 | 34.9 | 10.2 | – | – | – | –
23 | CN(C)CCOC(c1ccccc1)c1ccccc1 [DIPHENHYDRAMINE] | > 500 | – | – | > 500 | – | – | inactive | inactive
24 | COc1ccc([B-]2(c3ccc(OC)cc3)[NH2+]CCO2)cc1 | 12.4 | 89.8 | > 100 | 25.8 | – | – | – | –
25 | OC(c1ccccc1)c1ccccc1 [DIPHENYLMETHANOL] | > 500 | – | – | > 500 | – | – | inactive | inactive
26 | NCCOC(c1ccccc1)c1ccccc1 | 106 | > 500 | 159 | 184.2 | – | – | – | –
27 | c1ccc([B-]2(c3ccccc3)[NH2+]CCCO2)cc1 | 7.9 | 28.1 | 16.2 | 8.2 | – | – | – | –
28 | CB(O)O [METHANE BORONIC ACID] | > 500 | – | – | > 500 | – | – | inactive | inactive
29 | OB(c1ccc(F)cc1)c1ccc(F)cc1 | 26.6 | 61.6 | 37.1 | 17.1 | – | – | – | –
30 | O=C1O[B-](c2ccccc2)(c2ccccc2)[NH2+][C@H]1Cc1c[nH]c2ccccc12 | 6.9 | – | – | 14.7 | – | – | inactive | inactive
31 | Brc1ccc([B-]2(c3ccccc3)[NH2+]CCO2)cc1 (stereo not given) | 3.4 | 9.8 | 13.2 | 4.9 | – | – | – | –
32 | OB(c1ccccc1)c1ccc(C(F)(F)F)cc1 | – | 12.5 | 11.3 | – | – | – | – | –
33 | c1ccc([B-]2(c3ccccc3)[NH2+]CCS2)cc1 | 51.8 | 93.5 | 127 | 44.6 | – | – | – | –
